Measured values reported in ChEMBL document CHEMBL1140118, “Design, synthesis, and structure-activity relationships of novel insulin receptor tyrosine kinase activators” (J Med Chem, 2008).
Calls of active or inactive are those of the source. The calls are words filed in the database; no cut-off is given here.

What was measured:
[1] = target: Insulin receptor (Mus musculus, UniProt P15208); test: Activation of insulin receptor tyrosine kinase in mouse 3T3-L1 cells assessed as increase in 2-deoxy-D-[14C]glucose transport in presence of insulin; format: cell-based
Procedure, shortened: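 Differentiated, 16 h serum-starved 3T3-L1 adipocytes were exposed to compound plus 5.6 nM insulin (submaximal) for 30 min at 37 °C. They were then pulsed 30 min with 0.5 µCi/mL 2-deoxy-D-[14C]glucose and lysate counts were read. Four concentrations were tested in triplicate. EC50 came from nonlinear regression of untransformed data, given as mean ± SEM when n ≥ 3.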

[2] = target: Insulin receptor (Homo sapiens) (UniProt P06213); test: Effect on autophosphorylation of human insulin receptor cytoplasmic kinase domain
Procedure, shortened: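 Recombinant human IR cytoplasmic domain (200 ng) in 50 mM Tris pH 7.4 with 2 mM MnCl2, 10 mM MgCl2, 50 µM ATP and [γ-32P]ATP (10 µCi) was incubated with varied compound concentrations for 10 min at 25 °C. Incorporated label was measured by scintillation counting, either of excised SDS-PAGE bands or of TCA precipitates washed with phosphoric acid.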

[3] = target: Insulin receptor (Mus musculus) (UniProt P15208); test: Activation of insulin receptor tyrosine kinase in mouse 3T3-L1 cells assessed as increase in 2-deoxy-D-[14C]glucose transport in absence of insulin; format: cell-based
Procedure, shortened: (§1)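 Differentiated 3T3-L1 adipocytes (induced 72 h with dexamethasone, IBMX and insulin, then 48 h with insulin, then 4 days in normal medium) were serum-starved 16 h in 0.1% BSA. Compound was added without insulin for 30 min at 37 °C. Uptake of 0.5 µCi/mL 2-deoxy-D-[14C]glucose over 30 min was read by scintillation counting of lysates after a cold PBS rinse.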

[4] = tested on: 3T3-L1; test: Increase in GLUT4 content in mouse 3T3-L1 cell plasma membrane at 56 uM in presence of insulin; format: functional
[5] = tested on: 3T3-L1; test: Increase in glucose transport in mouse 3T3-L1 cells at 30 uM in absence of insulin; format: functional; procedure, shortened: as §1
[6] = tested on: 3T3-L1; test: Increase in insulin-stimulated glucose transport in mouse 3T3-L1 cells at >=30 uM in presence of insulin; format: functional, cell-based
[7] = tested on: Rattus norvegicus; test: Reduction in blood glucose level in streptozotocin-induced hypoinsulinemic CD rat at 50 mg/kg, ip after 30 mins after glucose loading by oral glucose tolerance test; format: functional; design: scale not given: the % may be the effect or the level left
Procedure, shortened: (§2)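 Male CD IGS rats (250-300 g) received streptozotocin 60 mg/kg ip and were enrolled if fed glucose was ≥250 mg/dL. On day 4 post-STZ they were fasted overnight and randomized on baseline glucose (n = 12/group). They got compound or PBS, then a 50% dextrose load by gavage (4 mL/kg). Tail blood glucose was read by glucometer, and groups were compared by unpaired t test.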

[8] = target: Insulin receptor (Homo sapiens) (UniProt P06213); test: Activation of human insulin receptor overexpressed in mouse 3T3-HIR cells assessed as increase in phosphotyrosine at >=18 uM in absence of insulin; format: cell-based
[9] = tested on: 3T3-L1; test: Increase in glucose transport in mouse 3T3-L1 cells at 50 uM in absence of insulin; format: functional; procedure, shortened: as §1
[10] = target: Insulin receptor (Homo sapiens) (UniProt P06213); test: Activation of human insulin receptor overexpressed in mouse 3T3-HIR cells assessed as increase in phosphotyrosine at 3 uM in presence of insulin; format: cell-based
[11] = tested on: Rattus norvegicus; test: Reduction in blood glucose level in streptozotocin-induced hypoinsulinemic CD rat at 1000 mg/kg, po after 30 mins after glucose loading by oral glucose tolerance test; format: functional; design: scale not given: the % may be the effect or the level left; procedure, shortened: as §2

Insulin receptor, sequence (P15208 28-748 limits assumed): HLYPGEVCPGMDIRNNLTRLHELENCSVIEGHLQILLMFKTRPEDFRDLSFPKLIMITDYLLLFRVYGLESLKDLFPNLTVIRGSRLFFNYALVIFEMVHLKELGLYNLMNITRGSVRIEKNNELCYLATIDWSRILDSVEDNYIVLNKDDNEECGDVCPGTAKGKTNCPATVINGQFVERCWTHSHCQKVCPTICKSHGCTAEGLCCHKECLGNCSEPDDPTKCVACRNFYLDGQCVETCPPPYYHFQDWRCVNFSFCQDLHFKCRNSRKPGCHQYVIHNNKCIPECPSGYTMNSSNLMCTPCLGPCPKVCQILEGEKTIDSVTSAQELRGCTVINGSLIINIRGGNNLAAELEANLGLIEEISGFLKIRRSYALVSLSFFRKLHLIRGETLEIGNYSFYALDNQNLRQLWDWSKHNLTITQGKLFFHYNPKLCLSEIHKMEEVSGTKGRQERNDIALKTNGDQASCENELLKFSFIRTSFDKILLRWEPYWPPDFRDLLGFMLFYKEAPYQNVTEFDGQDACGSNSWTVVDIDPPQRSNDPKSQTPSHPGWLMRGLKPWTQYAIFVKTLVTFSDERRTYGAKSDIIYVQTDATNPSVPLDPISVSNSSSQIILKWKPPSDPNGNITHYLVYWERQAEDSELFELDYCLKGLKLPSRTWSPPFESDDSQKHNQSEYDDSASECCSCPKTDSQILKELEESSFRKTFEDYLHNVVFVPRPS
Insulin receptor, sequence (P15208 753-1372 limits assumed): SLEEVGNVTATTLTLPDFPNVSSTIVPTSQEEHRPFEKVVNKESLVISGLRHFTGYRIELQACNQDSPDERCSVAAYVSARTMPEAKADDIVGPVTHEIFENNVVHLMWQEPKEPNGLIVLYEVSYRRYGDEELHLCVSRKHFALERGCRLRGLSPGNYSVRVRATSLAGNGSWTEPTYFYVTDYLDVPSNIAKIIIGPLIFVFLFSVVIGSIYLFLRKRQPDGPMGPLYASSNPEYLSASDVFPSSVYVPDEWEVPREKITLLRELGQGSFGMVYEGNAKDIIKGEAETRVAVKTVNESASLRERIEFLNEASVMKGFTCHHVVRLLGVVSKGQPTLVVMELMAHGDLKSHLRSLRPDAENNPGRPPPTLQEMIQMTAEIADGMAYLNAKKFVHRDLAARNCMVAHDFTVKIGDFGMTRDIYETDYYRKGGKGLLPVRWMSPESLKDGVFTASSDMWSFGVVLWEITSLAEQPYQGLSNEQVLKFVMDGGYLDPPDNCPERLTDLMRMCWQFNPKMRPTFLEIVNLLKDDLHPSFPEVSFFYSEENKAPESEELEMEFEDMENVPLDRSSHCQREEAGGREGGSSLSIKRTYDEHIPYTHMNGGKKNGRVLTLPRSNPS
Insulin receptor (Homo sapiens), sequence (P06213 28-758 limits assumed): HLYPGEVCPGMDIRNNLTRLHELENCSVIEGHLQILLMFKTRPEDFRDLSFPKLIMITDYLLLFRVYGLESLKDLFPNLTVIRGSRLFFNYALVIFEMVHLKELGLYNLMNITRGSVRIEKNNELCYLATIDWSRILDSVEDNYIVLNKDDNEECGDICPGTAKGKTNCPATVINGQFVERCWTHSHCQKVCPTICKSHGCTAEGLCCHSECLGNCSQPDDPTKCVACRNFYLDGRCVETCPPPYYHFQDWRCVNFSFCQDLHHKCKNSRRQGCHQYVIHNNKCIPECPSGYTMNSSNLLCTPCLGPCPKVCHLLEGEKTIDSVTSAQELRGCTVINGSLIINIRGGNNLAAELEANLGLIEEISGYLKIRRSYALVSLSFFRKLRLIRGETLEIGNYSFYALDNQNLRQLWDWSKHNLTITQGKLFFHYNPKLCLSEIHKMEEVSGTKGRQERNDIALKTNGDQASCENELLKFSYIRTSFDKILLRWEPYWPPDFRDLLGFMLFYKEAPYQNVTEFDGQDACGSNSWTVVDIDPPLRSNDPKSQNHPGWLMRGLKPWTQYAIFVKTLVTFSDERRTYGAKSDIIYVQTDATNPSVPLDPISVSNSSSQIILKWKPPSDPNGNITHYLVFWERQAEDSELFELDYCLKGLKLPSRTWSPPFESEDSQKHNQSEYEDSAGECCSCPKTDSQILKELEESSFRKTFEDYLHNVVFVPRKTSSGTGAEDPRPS
Insulin receptor (Homo sapiens), sequence (P06213 763-1382 limits assumed): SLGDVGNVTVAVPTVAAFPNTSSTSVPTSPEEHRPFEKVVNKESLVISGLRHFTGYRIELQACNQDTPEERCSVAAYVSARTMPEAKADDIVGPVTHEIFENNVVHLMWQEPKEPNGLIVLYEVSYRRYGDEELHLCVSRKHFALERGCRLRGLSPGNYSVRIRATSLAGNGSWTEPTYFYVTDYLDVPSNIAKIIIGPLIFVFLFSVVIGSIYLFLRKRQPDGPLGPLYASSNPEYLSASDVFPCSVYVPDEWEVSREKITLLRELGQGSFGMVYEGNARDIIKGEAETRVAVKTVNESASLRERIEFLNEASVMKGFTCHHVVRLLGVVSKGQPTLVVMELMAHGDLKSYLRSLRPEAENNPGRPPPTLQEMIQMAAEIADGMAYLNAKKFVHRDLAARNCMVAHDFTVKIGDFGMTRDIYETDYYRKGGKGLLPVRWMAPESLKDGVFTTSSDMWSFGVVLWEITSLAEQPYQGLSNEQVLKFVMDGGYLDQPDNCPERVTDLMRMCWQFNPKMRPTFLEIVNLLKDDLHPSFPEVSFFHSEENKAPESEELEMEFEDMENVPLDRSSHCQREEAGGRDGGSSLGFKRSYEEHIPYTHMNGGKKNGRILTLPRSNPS
Insulin receptor (Mus musculus), sequence (P15208 28-748 limits assumed): as the sequence (P15208 28-748 limits assumed) above
Insulin receptor (Mus musculus), sequence (P15208 753-1372 limits assumed): as the sequence (P15208 753-1372 limits assumed) above

Structure (SMILES)	EC50 [1] [µM]	also measured
NS(=O)(=O)c1cccc(NS(=O)(=O)c2ccc3ccc(NC(=O)Nc4ccc5ccc(S(=O)(=O)Nc6cccc(S(N)(=O)=O)c6)cc5c4)cc3c2)c1	> 200	–
CNC(=Nc1ccc2ccc(S(=O)(=O)Nc3ccc(Cl)c(C(=O)O)c3)cc2c1)Nc1ccc2ccc(S(=O)(=O)Nc3ccc(Cl)c(C(=O)O)c3)cc2c1	> 200	–
O=C(Nc1ccc2ccc(S(=O)(=O)Nc3cccc([N+](=O)[O-])c3)cc2c1)Nc1ccc2ccc(S(=O)(=O)Nc3cccc([N+](=O)[O-])c3)cc2c1	> 200	–
O=C(Nc1ccc2c(O)cc(S(=O)(=O)Nc3cccc(-c4nn[nH]n4)c3)cc2c1)Nc1ccc2c(O)cc(S(=O)(=O)Nc3cccc(-c4nn[nH]n4)c3)cc2c1	73	–
CN(c1cccc(S(=O)(=O)O)c1)S(=O)(=O)c1ccc2ccc(NC(=O)Nc3ccc4ccc(S(=O)(=O)N(C)c5cccc(S(=O)(=O)O)c5)cc4c3)cc2c1	91	–
CC(=O)N(CCN(C(C)=O)c1ccc2ccc(S(=O)(=O)Nc3ccc(Cl)c(C(=O)O)c3)cc2c1)c1ccc2ccc(S(=O)(=O)Nc3ccc(Cl)c(C(=O)O)c3)cc2c1	> 200	–
N#Cc1cccc(NS(=O)(=O)c2ccc3ccc(NC(=O)Nc4ccc5ccc(S(=O)(=O)Nc6cccc(C#N)c6)cc5c4)cc3c2)c1	> 200	–
O=C(Nc1ccc2c(O)cc(S(=O)(=O)Nc3cccc(S(=O)(=O)O)c3)cc2c1)Nc1ccc2c(O)cc(S(=O)(=O)Nc3cccc(S(=O)(=O)O)c3)cc2c1	26	Activity [2]: Dose-dependent effect
O=C(Nc1ccc2c(O)cc(S(=O)(=O)Nc3ccccc3C(=O)O)cc2c1)Nc1ccc2c(O)cc(S(=O)(=O)Nc3ccccc3C(=O)O)cc2c1	93	–
O=C(Nc1ccc2ccc(S(=O)(=O)Nc3cccc(C(=O)O)c3O)cc2c1)Nc1ccc2ccc(S(=O)(=O)Nc3cccc(C(=O)O)c3O)cc2c1	150	–
O=C(Nc1ccc2ccc(S(=O)(=O)O)cc2c1)Nc1ccc2ccc(S(=O)(=O)Nc3ccc(O)c(C(=O)O)c3)cc2c1	> 200	–
CN(C(=O)N(C)c1ccc2ccc(S(=O)(=O)Nc3ccc(Cl)c(C(=O)O)c3)cc2c1)c1ccc2ccc(S(=O)(=O)Nc3ccc(Cl)c(C(=O)O)c3)cc2c1	> 200	–
O=C(Nc1ccc2c(O)cc(S(=O)(=O)Nc3ccc(Cl)c(C(=O)O)c3)cc2c1)Nc1ccc2c(O)cc(S(=O)(=O)Nc3ccc(Cl)c(C(=O)O)c3)cc2c1	18	–
O=C(Nc1ccc2ccc(S(=O)(=O)Nc3ccccc3)cc2c1)Nc1ccc2ccc(S(=O)(=O)Nc3ccccc3)cc2c1	> 200	–
O=C(Nc1ccc2ccc(C(=O)Nc3cccc(S(=O)(=O)O)c3)cc2c1)Nc1ccc2ccc(C(=O)Nc3cccc(S(=O)(=O)O)c3)cc2c1	> 200	–
O=C(Nc1ccc2c(O)cc(S(=O)(=O)Nc3ccc(O)c(C(=O)O)c3)cc2c1)Nc1ccc2c(O)cc(S(=O)(=O)Nc3ccc(O)c(C(=O)O)c3)cc2c1	43	–
O=C(Nc1ccc2ccc(S(=O)(=O)Nc3ccc(S(=O)(=O)O)cc3)cc2c1)Nc1ccc2ccc(S(=O)(=O)Nc3ccc(S(=O)(=O)O)cc3)cc2c1	94	–
O=C(Nc1ccc2c(O)cc(S(=O)(=O)Nc3cccc(C(F)(F)F)c3)cc2c1)Nc1ccc2c(O)cc(S(=O)(=O)Nc3cccc(C(F)(F)F)c3)cc2c1	> 200	–
O=C(Nc1ccc2ccc(S(=O)(=O)Nc3ccc(C(=O)O)cc3)cc2c1)Nc1ccc2ccc(S(=O)(=O)Nc3ccc(C(=O)O)cc3)cc2c1	183	–
O=C(Nc1ccc2c(O)c(/N=N/c3ccc(/N=N/c4ccc(S(=O)(=O)O)cc4)cc3S(=O)(=O)O)c(S(=O)(=O)O)cc2c1)Nc1ccc2c(O)cc(S(=O)(=O)O)c(/N=N/c3ccc(/N=N/c4ccc(S(=O)(=O)O)cc4)cc3S(=O)(=O)O)c2c1	90	Activity [2]: Dose-dependent effect; Activity [3]: inactive
O=C(O)c1cc(NS(=O)(=O)c2ccc3ccc(NCCNc4ccc5ccc(S(=O)(=O)Nc6ccc(Cl)c(C(=O)O)c6)cc5c4)cc3c2)ccc1Cl	> 200	–

Structure (SMILES)	EC50 [1] [µM]	also measured
O=C(Nc1ccc2ccc(S(=O)(=O)Nc3ccc(Cl)c(C(=O)O)c3)cc2c1)Nc1ccc2ccc(S(=O)(=O)Nc3ccc(Cl)c(C(=O)O)c3)cc2c1	16	–
O=C(Nc1ccc2ccc(S(=O)(=O)Nc3ccc(Cl)c(S(=O)(=O)O)c3)cc2c1)Nc1ccc2ccc(S(=O)(=O)Nc3ccc(Cl)c(S(=O)(=O)O)c3)cc2c1	6	–
NC(=Nc1ccc2ccc(S(=O)(=O)Nc3ccc(Cl)c(C(=O)O)c3)cc2c1)Nc1ccc2ccc(S(=O)(=O)Nc3ccc(Cl)c(C(=O)O)c3)cc2c1	179	–
O=C(Nc1ccc2ccc(S(=O)(=O)Nc3ccccc3C(=O)O)cc2c1)Nc1ccc2ccc(S(=O)(=O)Nc3ccccc3C(=O)O)cc2c1	41	–
O=C(Nc1ccc2c(O)cc(S(=O)(=O)Nc3cccc(C(=O)O)c3Cl)cc2c1)Nc1ccc2c(O)cc(S(=O)(=O)Nc3cccc(C(=O)O)c3Cl)cc2c1	121	–
O=C(O)c1cc(NS(=O)(=O)c2ccc3ccc(NC(=S)Nc4ccc5ccc(S(=O)(=O)Nc6ccc(Cl)c(C(=O)O)c6)cc5c4)cc3c2)ccc1Cl	162	–
O=C(Nc1ccc2ccc(S(=O)(=O)Nc3cccc(O)c3)cc2c1)Nc1ccc2ccc(S(=O)(=O)Nc3cccc(O)c3)cc2c1	> 200	–
O=C(Nc1ccc2ccc(S(=O)(=O)Nc3cccc(S(=O)(=O)O)c3)cc2c1)Nc1ccc2ccc(S(=O)(=O)Nc3cccc(S(=O)(=O)O)c3)cc2c1	22	–
O=C(Nc1ccc2c(O)cc(S(=O)(=O)Nc3cccc(C(=O)O)c3)cc2c1)Nc1ccc2c(O)cc(S(=O)(=O)Nc3cccc(C(=O)O)c3)cc2c1	43	–
O=C(Nc1ccc2ccc(S(=O)(=O)Nc3ccc(O)c(C(=O)O)c3)cc2c1)Nc1ccc2ccc(S(=O)(=O)Nc3ccc(O)c(C(=O)O)c3)cc2c1	9	–
N#CN=C(Nc1ccc2ccc(S(=O)(=O)Nc3ccc(Cl)c(C(=O)O)c3)cc2c1)Nc1ccc2ccc(S(=O)(=O)Nc3ccc(Cl)c(C(=O)O)c3)cc2c1	> 200	–
O=C(Nc1ccc2ccc(S(=O)(=O)Nc3cccc(C(=O)O)c3)cc2c1)Nc1ccc2ccc(S(=O)(=O)Nc3cccc(C(=O)O)c3)cc2c1	24	–
O=C(Nc1ccc2c(O)cc(S(=O)(=O)Nc3ccc(C(=O)O)cc3)cc2c1)Nc1ccc2c(O)cc(S(=O)(=O)Nc3ccc(C(=O)O)cc3)cc2c1	103	–
O=C(Nc1ccc2ccc(S(=O)(=O)O)cc2c1)Nc1ccc2ccc(S(=O)(=O)Nc3ccc(Cl)c(S(=O)(=O)O)c3)cc2c1	> 200	–
O=C(Nc1ccc2ccc(S(=O)(=O)Nc3cccc(-c4nn[nH]n4)c3)cc2c1)Nc1ccc2ccc(S(=O)(=O)Nc3cccc(-c4nn[nH]n4)c3)cc2c1	54	–
O=C(O)c1cc(NS(=O)(=O)c2ccc3ccc(N4CCN(c5ccc6ccc(S(=O)(=O)Nc7ccc(Cl)c(C(=O)O)c7)cc6c5)C4=O)cc3c2)ccc1Cl	56	–
O=C(Nc1ccc2c(O)cc(S(=O)(=O)Nc3ccc(Cl)c(S(=O)(=O)[O-])c3)cc2c1)Nc1ccc2c(O)cc(S(=O)(=O)Nc3ccc(Cl)c(S(=O)(=O)[O-])c3)cc2c1.[Na+].[Na+]	5	Activity [4]: 85%; Activity [5]: 340%; Activity [6]: Active; Activity [7]: 25%; Activity [8]: Active; Activity [9]: 875%; Activity [10]: 75%; Activity [11]: 32%
O=C(O)Cc1cccc(NS(=O)(=O)c2cc(O)c3ccc(NC(=O)Nc4ccc5c(O)cc(S(=O)(=O)Nc6cccc(CC(=O)O)c6)cc5c4)cc3c2)c1	> 200	–
O=C(Nc1ccc2ccc(C(=O)Nc3cccc(C(=O)O)c3)cc2c1)Nc1ccc2ccc(C(=O)Nc3cccc(C(=O)O)c3)cc2c1	> 200	–
O=C(Nc1ccc2c(O)cc(S(=O)(=O)Nc3cccc(CO)c3)cc2c1)Nc1ccc2c(O)cc(S(=O)(=O)Nc3cccc(CO)c3)cc2c1	> 200	–
O=C(Nc1ccc2ccc(S(=O)(=O)Nc3ccc([N+](=O)[O-])c(C(=O)O)c3)cc2c1)Nc1ccc2ccc(S(=O)(=O)Nc3ccc([N+](=O)[O-])c(C(=O)O)c3)cc2c1	40	–
